Bioassay records as filed in PubChem BioAssay.
SENP8 block-1 – SENP8 protease inhibitors, primary screen, biochemical, luminescence; Sentrin-specific protease 8 (Homo sapiens), Q96LD8; purified SENP8, Z-RLRGG-aminoluciferin cleavage; inhibition, % at 10 µM; 330,000 compounds, 1.2% hits; AID 2540, 2010; in the data active means inhibition above about 50%
Platelet DG rel – inhibitors of platelet dense granule secretion, primary screen, cell-based, MLPCN, human platelets | human platelet-rich plasma, SFLLRN dense granule ATP release, luminescence | inhibition, %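 (compounds screened at 7.5 µM in platelet-rich plasma)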 | 300,000 compounds, 0.22% hits | AID 1663, 2009;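 active means mean replicate score, as percent of positive control, at or above 50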
SENP6 inh – SENP6 protease inhibitors, primary screen, biochemical, luminescence, uHTS; Sentrin-specific protease 6 (Homo sapiens), Q9GZR1; AID 2599, 2010; Recombinant SENP6 catalytic domain, aminoluciferin luminescence; 330,000 compounds, 1.8% hits; inhibition, % at 10 µM;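 active means inhibition above about 50% at the single tested dose, limit read from the data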;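 further: plate controls were DMSO wells with enzyme for no effect and DMSO wells lacking enzyme for full effect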
Target sequence (Q9GZR1 628-1112 limits assumed): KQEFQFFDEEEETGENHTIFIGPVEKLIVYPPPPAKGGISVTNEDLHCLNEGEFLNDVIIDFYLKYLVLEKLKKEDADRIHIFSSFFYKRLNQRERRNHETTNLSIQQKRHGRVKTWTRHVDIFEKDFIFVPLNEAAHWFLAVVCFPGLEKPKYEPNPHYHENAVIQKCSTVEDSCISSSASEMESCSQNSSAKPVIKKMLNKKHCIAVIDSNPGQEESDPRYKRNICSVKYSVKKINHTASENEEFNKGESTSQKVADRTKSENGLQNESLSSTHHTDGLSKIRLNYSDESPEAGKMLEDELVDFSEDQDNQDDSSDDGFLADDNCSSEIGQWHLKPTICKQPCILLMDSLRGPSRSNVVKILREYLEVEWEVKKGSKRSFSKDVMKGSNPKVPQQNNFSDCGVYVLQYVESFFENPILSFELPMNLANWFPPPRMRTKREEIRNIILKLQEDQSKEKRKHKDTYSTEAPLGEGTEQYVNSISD
SENP1 inh – human SENP1 catalytic domain inhibitors, primary screen, biochemical, FRET, uHTS | Sentrin-specific protease 1 (Homo sapiens), Q9P0U3 | recombinant SENP1 catalytic domain, CyPet-SUMO1-YPet FRET cleavage | inhibition, % at 10 µM | 360,000 compounds, 0.21% hits | AID 624204, 2012;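 active means inhibition at least 30% at 10 µM, raw YFP signal under a set limit, fluorescence ratio 0.5 to 1.5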;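 further: 0% = enzyme with DMSO and 100% = no enzyme wells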
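Assay system – human recombinant His6-tagged SENP1 catalytic domain enzyme · Input – SENP1 enzyme, 20 pM final · Buffer or medium – Tris pH 8 buffer plus EDTA, NaCl, BME, BSA, NP40, catalase · Schedule – 50 min reaction at room temperature · Technique – FRET read of cyan and yellow fluorescence · Control set – no-enzyme wells low, DMSO-plus-enzyme wells high control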
SENP8 block-2 – human SENP8 protease inhibitors, primary screen, biochemical, fluorescence, Nedd8 protein substrate, uHTS; Sentrin-specific protease 8 (Homo sapiens), Q96LD8; inhibition, % at 20 µM; 360,000 compounds, 0.64% hits; AID 602440, 2012; recombinant SENP8; in the data active means inhibition mostly above about 40%, no sharp cut-off; inactive means mostly below about 27%
SENP7 inh – SENP7 protease inhibitors, primary screen, biochemical, luminescence, uHTS. AID 434973, 2010. recombinant SENP7, Z-RLRGG-aminoluciferin luminescence, 40 min. 330,000 compounds, 1.5% hits. Sentrin-specific protease 7 (Homo sapiens), Q9BQF6. inhibition, % at 5 µM;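 active means inhibition above about 50% at the single test dose, limit read from the data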;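 further: plate controls were DMSO with enzyme for no effect and no enzyme buffer wells for full effect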
SENP8 conf – SENP8 protease inhibitors, retest, confirmation, biochemical, luminescence, single concentration. shares compounds with SENP7 inh. Recombinant SENP8, Z-RLRGG-aminoluciferin luminescence, 60 min. inhibition, % at 12.5 µM. 6,200 compounds, 40% hits. AID 488912, 2010;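 active means mean inhibition across replicates above about 50%, limit read from the data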
SENP6 confirm – SENP6 protease inhibitors, confirmation, biochemical, luminescence, single concentration. 6,200 compounds, 58% hits. shares compounds with SENP7 inh. inhibition, % at 12.5 µM. recombinant SENP6, Z-RLRGG-aminoluciferin luminescence. AID 488915, 2010
SENP7 confirm – SENP7 protease inhibitors, retest, confirmation, biochemical, luminescence, single concentration; shares compounds with SENP7 inh; recombinant SENP7, Z-RLRGG-aminoluciferin luminescence, 40 min; inhibition, % at 12.5 µM; 6,200 compounds, 69% hits
Casp3 select – caspase-3 protease inhibitors, confirmation, selectivity assay for SENP inhibitor project, biochemical, single concentration; inhibition, % at 12.5 µM; 6,200 compounds, 60% hits; purified caspase-3, Z-DEVD-aminoluciferin luminescence, 60 min; shares compounds with SENP7 inh;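 active means mean inhibition above about 50%, limit read from the data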;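 further: plate controls were enzyme with DMSO for no effect and wells without caspase-3 for full effect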
Luc interf – counter-screen for SENP inhibitors: luminescence interference; Pre-incubated SENP8/Z-RLRGG-aminoluciferin, luciferase luminescence interference; shares compounds with SENP7 inh; 6,200 compounds, 39% hits; inhibition, % at 12.5 µM;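 active means mean inhibition above about 50% when retested at one dose, limit read from the data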;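 further: plate controls were DMSO wells with completed reaction for no effect and substrate without enzyme for full effect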
Active calls of the source: *. Shown are actives, neighbours in structure and some others; about 2.6% of the full set was active somewhere.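 How the source made its calls, unless noted: active means mean inhibition above about 50% in the one-dose retest (limit read from the data); inactive means the rest.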

For O=[N+]([O-])c1cccnc1NCCc1ccccc1 the results were SENP8 block-1 81*, Platelet DG rel 9, SENP6 inh 95*, SENP1 inh 0, SENP8 block-2 10, SENP7 inh 88*, SENP8 conf 41, SENP6 confirm 69*, SENP7 confirm 88*, Casp3 select 72* and Luc interf 17.
`Cc1ccc(C(=O)O/N=C2\CCCc3ccccc32)cc1` gave SENP8 block-1 90*, Platelet DG rel 14, SENP6 inh 97*, SENP1 inh 5, SENP8 block-2 12, SENP7 inh 97*, SENP8 conf 72*, SENP6 confirm 98*, SENP7 confirm 103*, Casp3 select 85* and Luc interf 12.
`Cc1ccccc1NC(=O)Nc1ccccc1C(=O)NCc1ccccc1` gave SENP8 block-1 4, Platelet DG rel 6, SENP6 inh 10, SENP1 inh 1, SENP8 block-2 -142 and SENP7 inh 4.
`COc1ccccc1OCCNC(=O)c1ccc(C)c(S(=O)(=O)N2CCOCC2)c1` gave SENP8 block-1 -10, Platelet DG rel 11, SENP6 inh -1, SENP1 inh 0, SENP8 block-2 22 and SENP7 inh 13.
O=C(N/N=C/c1cc([N+](=O)[O-])ccc1O)c1ccncc1 was read as SENP8 block-1 1, Platelet DG rel 3, SENP6 inh 23, SENP1 inh -85, SENP8 block-2 -2 and SENP7 inh 41.
For CSc1ncccc1C(=O)OCC(=O)c1ccccc1 the results were SENP8 block-1 28, Platelet DG rel -5, SENP6 inh 53*, SENP1 inh 3, SENP8 block-2 -1, SENP7 inh 34, SENP8 conf 7, SENP6 confirm 20, SENP7 confirm 70*, Casp3 select 56* and Luc interf -2.
`CC(C)(C)OCC1CO1` (stereo not given) gave SENP8 block-1 1, SENP6 inh 0, SENP1 inh -1, SENP8 block-2 5 and SENP7 inh 10.
`CCc1cccc(NC(=O)COC(=O)c2c(C)nn(-c3ccccc3)c2C)c1` gave SENP1 inh 0 and SENP8 block-2 22.
`CC(=O)Nc1cccc(-c2cccc3nccn23)c1` gave SENP1 inh -3 and SENP8 block-2 -492.
Screening Nc1cccc(-c2nc3ccc(C(=O)c4ccccc4)cc3[nH]2)c1 returned SENP8 block-1 71*, Platelet DG rel 14, SENP6 inh 85*, SENP1 inh 0, SENP8 block-2 -24, SENP7 inh 81*, SENP8 conf 80*, SENP6 confirm 76*, SENP7 confirm 93*, Casp3 select 63* and Luc interf 83*.
For CC(=O)NC(c1ccc(F)c(F)c1)c1nc(-c2cccc(C(F)(F)F)c2)cs1 (stereo not given) the results were SENP1 inh 1 and SENP8 block-2 -212.
Cc1occc1C(=O)Nc1ccc2ccccc2c1 was read as SENP8 block-1 82*, Platelet DG rel 21, SENP6 inh -8, SENP1 inh -4, SENP8 block-2 -18, SENP7 inh -5, SENP8 conf 7, SENP6 confirm 96*, SENP7 confirm 102*, Casp3 select 92* and Luc interf 95*.
Cc1ccccc1Cn1nnc(-c2cccc(C(=O)O)c2)n1 was read as SENP8 block-1 31, Platelet DG rel 14, SENP6 inh 71*, SENP1 inh 2, SENP8 block-2 6, SENP7 inh 33, SENP8 conf 64*, SENP6 confirm 61*, SENP7 confirm 86*, Casp3 select 52* and Luc interf 72*.
`O=C(/C=C/c1ccc(Br)cc1)NC(=O)c1ccccc1O` gave SENP8 block-1 78*, Platelet DG rel 0, SENP6 inh 87*, SENP1 inh -4, SENP8 block-2 -32, SENP7 inh 64*, SENP8 conf -4, SENP6 confirm 55*, SENP7 confirm 79*, Casp3 select 10 and Luc interf 24.
CC(=O)N(/N=C1\Sc2ccccc2C1=O)c1ccccc1C was read as SENP8 block-1 90*, Platelet DG rel -4, SENP6 inh 87*, SENP1 inh -7, SENP8 block-2 -7, SENP7 inh 63*, SENP8 conf 15, SENP6 confirm 82*, SENP7 confirm 36, Casp3 select 5 and Luc interf 8.
Screening NC(=O)c1nn(-c2ccccc2)nc1NC(=O)CN1CCOCC1 returned SENP8 block-1 11, Platelet DG rel -1, SENP6 inh 0, SENP1 inh 2, SENP8 block-2 -31 and SENP7 inh 6.
`C/C(=N/OC(=O)c1ccc(F)cc1)c1ccc(C)cc1` gave SENP8 block-1 55*, Platelet DG rel 0, SENP6 inh 60*, SENP1 inh 2, SENP8 block-2 20, SENP7 inh 71*, SENP8 conf 12, SENP6 confirm 8, SENP7 confirm 18, Casp3 select 17 and Luc interf 5.
CC(C)(C)c1cc(Br)c(O)c(N=Nc2ccc(S(=O)(=O)N3CCOCC3)cc2)c1 was read as SENP8 block-1 -2, Platelet DG rel 3, SENP6 inh 6, SENP1 inh 0, SENP8 block-2 16 and SENP7 inh 4.
Screening CCOC(=O)c1ccc(-c2ccc(CO)o2)cc1 returned SENP8 block-1 29, Platelet DG rel 1, SENP6 inh 65*, SENP1 inh -2, SENP8 block-2 -272, SENP7 inh 55*, SENP8 conf 60*, SENP6 confirm 57*, SENP7 confirm 86*, Casp3 select 73* and Luc interf 64*.
